High-throughput results from PubChem BioAssay.
Hits are enriched below; roughly 1.3% of the tested compounds scored in any of these assays.
HKDC1 inhibitor – HKDC1 hexokinase inhibitors, primary screen, biochemical, fluorescence, uHTS; recombinant HKDC1, G6PDH/diaphorase resazurin coupled fluorescence; inhibition, % at 20 µM; hit rate 0.16% among 340,000;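 active = inhibition above about 35% when tested at 20 µM, limit read from the data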
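Incubation: 90 min at room temperature in dark / Material: recombinant HKDC1 (HK5) hexokinase enzyme, produced in-house / Quantity: enzyme 5 µg/mL final / Compound: one dose of 20 µM, 1% DMSO / Reagent: glucose and ATP substrates / Buffer or medium: Tris pH 8.0 buffer with MgCl2, Tween-20, BSA, BME / Technique: resorufin fluorescence at 613 nm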
G6PDH counter – L. mesenteroides G6PDH inhibitors, counter-screen for G6PDH-coupled screening assays, biochemical, Leuconostoc mesenteroides enzyme. glucose-6-phosphate dehydrogenase [Leuconostoc mesenteroides]. Purified L. mesenteroides G6PDH, diaphorase/resazurin coupled fluorescence, 45 min. inhibition, % at 5 µM. hit rate 0.12% among 200,000. AID 1020, 2008; in the data active = inhibition above about 50%
PfG6PD inh – PfG6PD enzyme inhibitors, primary screen, biochemical, fluorescence intensity, uHTS; glucose-6-phosphate dehydrogenase-6-phosphogluconolactonase (Plasmodium falciparum 3D7); PfGluPho enzyme, NADPH resazurin-diaphorase fluorescence; inhibition, % at 20 µM; hit rate 0.78% among 350,000;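 active = inhibition reaching at least a set limit at 20 µM in the primary screen, cut at about 59% in these data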
Diaphorase act – compounds boosting diaphorase resazurin reduction – biochemical, uHTS, resorufin fluorescence, counter-screen for diaphorase-coupled primary assays, primary screen | Diaphorase/resazurin coupled assay, 16 min; hits give high values; 1 = vehicle wells, 0 = NADH-free wells | hit rate 0.005% among 190,000 | activation factor at 20 µM;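 active = diaphorase activity raised at least twofold by the compound at 20 µM; inactive = activation factor below 2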
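Material: bacterial diaphorase enzyme (C. kluyveri); amount: enzyme 0.07 U/mL final; reagent: NADH substrate 0.114 mM plus resazurin dye 0.1 mM, final; doses: single compound dose of 20 µM, 1% DMSO final; timing: 16 min enzyme reaction, ambient temperature; measured by: fluorescence of resorufin, 544 nm excitation, 590 nm emission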
Diaphorase inh – diaphorase inhibitors and chemical oxidizers, primary screen, counter-screen for diaphorase-coupled primary assays, biochemical, uHTS, resorufin fluorescence; diaphorase resazurin-to-resorufin fluorescence, NADH, 16 min; bacterial (C. kluyveri) enzyme, not human; inhibition, % at 20 µM; hit rate 0.69% among 190,000;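 active = primary screen inhibition at 20 µM above a set limit, cut at about 50% in these data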
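material = Clostridium kluyveri diaphorase enzyme | amount = 0.14 U/mL diaphorase, enzyme working solution | schedule = incubation 16 min, room temperature | detection = fluorescence of resorufin formed from resazurin, Ex 544/Em 590 nm | benchmarks = positive control minus NADH, DMSO neutral control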
PfGluPho conf – PfG6PD inhibitors, hit retest, confirmation, biochemical, fluorescence intensity, single concentration | shares compounds with PfG6PD inh | recombinant PfGluPho, NADPH-diaphorase-resazurin fluorescence | inhibition, % at 20 µM | hit rate 34% among 2,400 | AID 504753, 2011;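 active = inhibition of at least 50% at 20 µM in any single replicate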
Diaph ctr 10uM – diaphorase inhibitors and chemical oxidizers, confirmation, counter-screen for P. falciparum G6PD inhibitor project, biochemical, fluorescence intensity, 10 µM NADPH | shares compounds with PfG6PD inh | diaphorase-coupled resazurin reduction, NADPH 10 uM | inhibition, % at 20 µM | hit rate 39% among 820 | AID 504862, 2011;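 active = average inhibition reaching 50% or more with the compound at 20 µM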;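 also: resorufin red fluorescence formed as diaphorase reduces resazurin using NADPH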
Diaphorase 30uM – diaphorase inhibitors and chemical oxidizers, confirmation, counter-screen for P. falciparum G6PD inhibitor project, biochemical, fluorescence intensity, 30 µM NADPH | shares compounds with PfG6PD inh | Diaphorase/resazurin coupled assay, resorufin fluorescence | inhibition, % at 20 µM | hit rate 29% among 820 | AID 504863, 2011;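 active = inhibition averaging 50% or more, tested at 20 µM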
Hits are given with their value; – = inactive; · = no result shown.

SMILES	HKDC1 inhibitor	G6PDH counter	PfG6PD inh	Diaphorase act	Diaphorase inh	PfGluPho conf	others
CC(=O)c1coc2c1cc(O)c1ccccc12	–	–	–	–	–	·
CC1=CC(=O)C(C(C)C)=C/C1=N/OS(=O)(=O)c1ccccc1	–	·	105	·	·	96	Diaph ctr 10uM=73;Diaphorase 30uM=77
Cc1ccc(-c2ccc(C(=O)Nc3cccc(F)c3)o2)c2ccccc12	–	–	–	–	–	·
C=CCNC1=C(Cl)C(=O)c2ccccc2C1=O	–	–	–	–	–	·
O=C(Nc1ccccn1)C(=O)Nc1ccccn1	–	·	–	·	·	·
O=C(c1ccc2nc(-c3ccco3)c(-c3ccco3)nc2c1)N1CCN(c2ncccn2)CC1	–	–	68.5	–	66.5	–
CCOc1ccccc1NS(=O)(=O)c1cccs1	–	–	99	–	–	72	Diaph ctr 10uM=68;Diaphorase 30uM=61
O=C(NC1CCCc2c1cnn2-c1ccc(F)cc1F)c1ccccc1N1CCOCC1 (stereo not drawn)	–	·	–	·	·	·
CC1CCCC(C)N1C(=O)COC(=O)CSc1ccc([N+](=O)[O-])cc1 (stereo not drawn)	–	·	64	·	·	–
CCOc1ccc(S(=O)(=O)N2CCCCC2)cc1NC(=O)CN1C(=O)NC(C)(c2ccc(C)cc2)C1=O (stereo not drawn)	–	·	–	·	·	·
Cc1c(Cl)cccc1N=Cc1ccc([N+](=O)[O-])s1	–	–	77.4	–	–	–
Cc1ccc(NC(=O)COc2ccccc2C(N)=O)cc1S(=O)(=O)N1CCCCCC1	–	·	–	·	·	·
CN1CCc2c(sc(/N=C/c3c[nH]c4ccccc34)c2C(N)=O)C1	–	·	66.6	·	·	–
O=C(CNC(=O)c1ccc(Br)cc1)NCC(=O)OCC(=O)c1ccc([N+](=O)[O-])cc1	–	–	67	–	–	57	Diaph ctr 10uM=–;Diaphorase 30uM=–
Cc1ccc(SCCC(=O)N/N=C/c2ccccc2O)cc1	–	–	77	–	–	–
C(=N\NC1=Nc2cccc3cccc1c23)/c1ccccn1	–	–	65	–	–	–
O=C(O)c1ccc(-c2nc(-c3ccc(Cl)cc3Cl)cs2)cc1	–	–	–	–	–	·
O=C(Nc1ccc(C(=O)N2CCCC2)cc1)c1cc(F)c(F)cc1Cl	·	·	–	·	·	·
CC(=O)c1ccc2c(c1)C1C=CCC1C(c1ccncc1)N2 (stereo not drawn)	–	–	–	–	–	·
CCC1(CC)Cc2ccccc2-c2nc(NN)[nH]c(=O)c21	–	·	76	·	·	–
CC(C)CNC(=O)c1cccc(NC(=O)c2ccc3c(c2)C(=O)N(C)C3=O)c1	–	·	–	·	·	·
Cn1nc(C(F)(F)F)c2cc(NC(=O)OCc3ccc(F)cc3)sc21	–	–	59	–	–	–
Cc1nn(-c2nnc(NC3CCCCC3)nn2)c(C)c1Br	–	–	–	–	–	·
CCCCC(=O)N/N=C/c1ccc(Sc2cccc3cccnc23)o1	–	–	68.1	–	–	–
CC(C)(C)Cc1c(-c2ccccc2)nc2ccc(Cl)cn12	·	·	–	·	·	·
